Reference: ChEMBL document CHEMBL4373670, “Selective in vitro anti-cancer activity of non-alkylating minor groove binders” (Medchemcomm, 2019)
Calls of active or inactive are those of the source. No cut-off for these calls is given here.

Columns and labels:
[1] = system: HCT-116; assay: Induction of DNA damage in human HCT116 cells assessed as increase in p53 expression at 0.25 uM to 1 uM incubated for 24 hrs by Western blot analysis; assay type: functional, cell-based
Method in brief: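 HCT116 cells were treated for 24 h and lysed in RIPA buffer. 40 µg lysate was run on 15% SDS-PAGE and transferred to nitrocellulose. Blots were probed for phospho-S139 γH2AX (9F3, 1:1000), p53 (DO-1, 1:1000) and β-actin (C4, 1:40 000), then detected with HRP secondaries and ECL.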

[2] = system: HCT-116; assay: Induction of DNA damage in human HCT116 cells assessed as increase in gammaH2AX phosphorylation at ser139 at 0.25 uM to 1 uM incubated for 24 hrs by Western blot analysis

COc1cccc2c1C(=O)c1c(O)c3c(c(O)c1C2=O)C[C@@](O)(C(=O)CO)C[C@@H]3O[C@H]1C[C@H](N)[C@H](O)[C@H](C)O1
Activity [1]: Active | Activity [2]: Active
